Experimental findings from ChEMBL document CHEMBL1129065, “Longimicins A-D: novel bioactive acetogenins from Asimina longifolia (annonaceae) and structure-activity relationships of asimicin type of annonaceous acetogenins” (1996) are described below.

Common to all, as to assay type: functional
One assay relates to MIA PaCa-2. The assay is described as follows: Cytotoxicity concentration against human pancreatic carcinoma PaCa-2 cell line. Particulars: read-out: ED50 (the source's name). A digest of the protocol:
(§1)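 7-day MTT cytotoxicity assay in human tumor cells, run at the Purdue Cancer Center cell culture lab under standard protocols. Samples serially diluted and each concentration tested in duplicate. ED50 calculated from the averaged values per concentration. Adriamycin included as positive control in every experiment.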

Another assay relates to PC-3. The experiment in a line: Cytotoxicity concentration against human prostate […] PC-3 cell line. Particulars: read-out: ED50 (the source's name). A digest of the protocol:
as §1

A further assay concerns A498. The experiment in a line: Cytotoxicity concentration against human kidney carcinoma A-498 cell line. Particulars: read-out: ED50 (the source's name). The essentials:
as §1

Another assay has as its system A549. The experiment in a line: Cytotoxicity concentration against human lung carcinoma A-549 cell line. As to conditions: read-out: ED50 (the source's name). The essentials: as §1
For the next assay, the system named is HT-29. The assay is described as follows: Cytotoxicity concentration against human colon […] HT-29 cell line. Particulars: read-out: ED50 (the source's name). A digest of the protocol:
as §1

The subject of the next assay is Culicidae. The assay is described as follows: Lethal concentration required against bioactivity using yellow fever mosquito larvae assay.
The subject of the next assay is MCF7. The experiment in a line: Cytotoxicity concentration against human breast carcinoma MCF-7 cell line. As to conditions: read-out: ED50 (the source's name). The essentials:
as §1

A further assay relates to Artemia. The experiment in a line: Lethal concentration required against bioactivity using brine shrimp lethality test.

Values after ≈ are worked out from the molar mass of the structure shown.

Regarding `CCCCCCCCCCCCCC[C@@H](O)[C@H]1CC[C@H]([C@H]2CC[C@H]([C@H](O)CCCC[C@@H](O)CC3=C[C@H](C)OC3=O)O2)O1`, the EC50 with MIA PaCa-2 was found to be 1.09 µg/mL (≈ 1.83 µM); in the assay with PC-3, 2.96 µg/mL (≈ 4.98 µM); with A498 it was 0.127 µg/mL (≈ 0.213 µM); in the assay with A549, 0.455 µg/mL (≈ 0.765 µM); in the assay with HT-29, 1 µg/mL (≈ 1.68 µM); in the assay on MCF7, 0.088 µg/mL (≈ 0.148 µM). Further, the 50% lethal concentration (LC50) in the assay on Culicidae turned out to be 75.7 µg/mL (≈ 127 µM); in the assay with Artemia, 9.42 µg/mL (≈ 15.8 µM).
With `CCCCCCCCCCCCCC[C@@H](O)[C@H]1CC[C@H]([C@H]2CC[C@H]([C@H](O)CCCCCC[C@@H](O)CC3=C[C@H](C)OC3=O)O2)O1`, the EC50 in the assay with MIA PaCa-2 stood at 0.0173 µg/mL (≈ 0.0278 µM); in the assay with PC-3, 0.0701 µg/mL (≈ 0.113 µM); in the assay on A498, 0.544 µg/mL (≈ 0.873 µM); in the assay with A549, 0.295 µg/mL (≈ 0.474 µM); with HT-29, 0.525 µg/mL (≈ 0.843 µM); in the assay on MCF7, 0.889 µg/mL (≈ 1.43 µM). For the same molecule, the median lethal concentration (LC50) with Culicidae came to 141 µg/mL (≈ 226 µM); in the assay with Artemia, 18.7 µg/mL (≈ 30 µM).
As for `CCCCCCCCCCC(O)C1CCC(C2CCC(C(O)CCCCCCCC[C@H](O)CC3=C[C@@H](C)OC3=O)O2)O1` (stereo partly specified) [ASIMICIN], the EC50 with A549 was determined as 0.00843 µg/mL (≈ 0.0142 µM); with MCF7 it was 0.852 µg/mL (≈ 1.43 µM). For the same molecule, the LC50 turned out to be 3.04 µg/mL (≈ 5.11 µM) with Culicidae and 0.026 µg/mL (≈ 0.0437 µM) in the assay with Artemia.
As to `CCCCCCC[C@H]1CC[C@H](CCCC[C@@H](O)[C@H]2CC[C@H](CCC[C@H](O)[C@@H](O)CCCCCCCC3=C[C@H](C)OC3=O)O2)O1` [ASIMIN], the median lethal concentration (LC50) in the assay with Artemia was determined as 0.0046 µg/mL (≈ 0.00738 µM).
Regarding `CCCCCCCCCCCC[C@@H](O)[C@H]1CC[C@H]([C@H]2CC[C@H]([C@H](O)CCCCCC[C@@H](O)CC3=C[C@H](C)OC3=O)O2)O1`, the EC50 in the assay with MIA PaCa-2 was determined as 0.0792 µg/mL (≈ 0.133 µM); in the assay on PC-3, 2.2 µg/mL (≈ 3.7 µM); in the assay with A498, 0.064 µg/mL (≈ 0.108 µM); with A549, 0.143 µg/mL (≈ 0.24 µM); in the assay with HT-29 it was 0.00332 µg/mL (≈ 0.00558 µM); in the assay with MCF7 it was 0.0154 µg/mL (≈ 0.0259 µM). Also, the LC50 was determined as 30.4 µg/mL (≈ 51.1 µM) in the assay on Culicidae and 7.34 µg/mL (≈ 12.3 µM) with Artemia.
Consider `CCCCCCCCCCCC[C@@H](O)[C@H]1CC[C@H]([C@H]2CC[C@H]([C@H](O)CC[C@H](O)CCCCCCCC3=C[C@H](C)OC3=O)O2)O1`, for which the EC50 was 0.000242 µg/mL (≈ 0.000388 µM) in the assay on PC-3; 0.0353 µg/mL (≈ 0.0567 µM) in the assay with A498; 0.000493 µg/mL (≈ 0.000791 µM) with A549; 0.0116 µg/mL (≈ 0.0186 µM) in the assay with HT-29; 0.215 µg/mL (≈ 0.345 µM) in the assay with MCF7. The LC50 turned out to be 8.29 µg/mL (≈ 13.3 µM) in the assay with Culicidae and 4.58 µg/mL (≈ 7.35 µM) in the assay with Artemia.
Turning to `COc1cccc2c1C(=O)c1c(O)c3c(c(O)c1C2=O)C[C@@](O)(C(=O)CO)C[C@@H]3O[C@H]1C[C@H](N)[C@H](O)[C@H](C)O1` [DOXORUBICIN], the EC50 in the assay with MIA PaCa-2 came out at 0.034 µg/mL (≈ 0.0626 µM); in the assay with PC-3, 0.287 µg/mL (≈ 0.528 µM); with A498 it was 0.0663 µg/mL (≈ 0.122 µM); in the assay with A549, 0.0262 µg/mL (≈ 0.0482 µM); with HT-29 it was 0.0494 µg/mL (≈ 0.0909 µM); in the assay on MCF7, 0.194 µg/mL (≈ 0.357 µM). The LC50 in the assay with Artemia turned out to be 0.26 µg/mL (≈ 0.478 µM).
Turning to `CCCCCCCCCC[C@@H](O)[C@H]1CC[C@H]([C@H]2CC[C@H]([C@H](O)CCCCCCCC[C@@H](O)CC3=C[C@H](C)OC3=O)O2)O1` [PARVIFLORIN], the EC50 came out at 0.549 µg/mL (≈ 0.923 µM) in the assay with HT-29 and 1.72 µg/mL (≈ 2.89 µM) in the assay on MCF7. This molecule came in with an LC50 in the assay on Artemia of 0.088 µg/mL (≈ 0.148 µM).
